Measurements taken from PMC3310199 (Journal of Medicinal Chemistry, 2012).
Entries after “also recorded” stand apart in the source; their conditions may differ. Where a SMILES comes first, the peptide text is derived from it. The star is where a group is joined. Cbz = O=C(OCc1ccccc1)*; CHN2 = [N-]=[N+]=C*

Experiments:
IdeS [1] = biological target: T1, IdeS (Streptococcus pyogenes, UniProt Q9F1R7); conditions: cited from earlier work
T1 sequence (Q9F1R7 30-339): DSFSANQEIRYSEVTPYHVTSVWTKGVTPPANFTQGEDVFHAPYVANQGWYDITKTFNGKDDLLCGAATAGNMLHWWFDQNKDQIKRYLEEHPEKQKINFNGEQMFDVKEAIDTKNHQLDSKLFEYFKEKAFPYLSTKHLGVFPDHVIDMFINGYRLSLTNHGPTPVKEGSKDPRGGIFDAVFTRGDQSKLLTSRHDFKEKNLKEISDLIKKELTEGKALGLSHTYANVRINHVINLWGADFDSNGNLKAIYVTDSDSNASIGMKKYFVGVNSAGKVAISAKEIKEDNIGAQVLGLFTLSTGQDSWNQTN

papain [2] = biological target: T2, papain (Carica papaya, UniProt P00784); test: Papain activity assay; assay type: biochemical; conditions: papain 0.9 μM, 4.8 × 10^3 molar excess of peptide/analogue
T2 sequence (P00784 134-345): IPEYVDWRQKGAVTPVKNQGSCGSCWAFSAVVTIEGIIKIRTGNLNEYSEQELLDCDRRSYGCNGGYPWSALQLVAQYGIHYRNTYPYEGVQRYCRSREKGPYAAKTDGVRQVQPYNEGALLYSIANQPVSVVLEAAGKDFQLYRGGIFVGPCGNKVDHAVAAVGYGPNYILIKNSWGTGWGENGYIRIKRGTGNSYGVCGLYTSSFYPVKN
Method in brief: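 Papain was taken up in pH 6.2 phosphate buffer with EDTA and DTT. It was preincubated 10 min at RT with test compound (stock 30 mM in 50% DMSO/phosphate pH 6.2). Substrate (stock 100 mM in DMSO) was added, then 2 h at 37 °C. Reactions were stopped with glacial acetic acid and cleavage read as Abs405. Duplicates were run on two separate occasions.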

[3] = biological target: T3, streptococcal cysteine protease SpeB (Streptococcus pyogenes serotype M1, UniProt P0C0J1); test: SpeB activity assay; assay type: biochemical, S. pyogenes; conditions: SpeB 0.28 μM, 4.8 × 10^3 molar excess of peptide/analogue
T3 sequence (P0C0J1 146-398): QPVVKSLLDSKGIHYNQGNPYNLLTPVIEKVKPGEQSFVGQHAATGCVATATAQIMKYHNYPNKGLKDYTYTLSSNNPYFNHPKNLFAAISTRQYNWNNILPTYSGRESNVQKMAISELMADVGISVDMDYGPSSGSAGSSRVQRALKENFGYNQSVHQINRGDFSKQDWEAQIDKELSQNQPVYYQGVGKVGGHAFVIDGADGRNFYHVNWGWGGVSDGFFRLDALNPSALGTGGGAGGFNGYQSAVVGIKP
Method in brief: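 SpeB was purified from S. pyogenes strain 5448 culture medium by ammonium sulfate precipitation and ion exchange. It was activated with 2 mM DTT for 30 min at 37 °C, and active amount was set by E-64 active-site titration. Enzyme was preincubated 15 min at RT with test compound (stock 30 mM in 50% DMSO/phosphate pH 7.4). BPFA was then added (1 mM solution, 0.1 M phosphate pH 6) and OD405 change recorded. Triplicates.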

papain [4] = biological target: T2, papain; test: Determination of inhibition constants; assay type: biochemical; conditions: 5 μM papain, Nα-benzoyl-DL-arginine 4-nitroanilide 0.25-6 mM
Method in brief: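 Initial velocities were measured with or without inhibitor at Nα-benzoyl-DL-arginine 4-nitroanilide 6, 3, 1, 0.5 or 0.25 mM and 5 μM papain. Ki was derived by nonlinear regression fitted to a competitive inhibition model.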

IdeS [5] = biological target: T1, IdeS; assay type: biochemical; conditions: for inhibitory activity toward IdeS (Figure 4): IdeS 0.8 μM, 4.8 × 10^3 molar excess of peptide/analogue, IgG1 substrate
Method in brief: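 Recombinant His-Trx-IdeS was expressed in E. coli BL21, the tag removed with TEV protease, and purified by Ni2+-resin and size exclusion. Enzyme was preincubated with test compound (stock 30 mM in 50% DMSO/phosphate pH 7.4) 15 min at RT. Human IgG1 was added, then 20 min at 37 °C, stopped with iodoacetamide. Protein A-CM5 SPR was read at 190 s post-injection against no-enzyme controls, converted to fraction active IdeS via a standard curve. Triplicates.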

SMILES | inhibition of IdeS by known inhibitors (IdeS [1]) | inhibitory effect on papain activity (Figure 5B) (papain [2]) | inhibitory effect on SpeB activity (Figure 5A) [3] | inhibitory activity toward IdeS (Figure 4) (IdeS [5]) | other results
CC(C)C[C@H](NC(=O)C1OC1C(=O)O)C(=O)NCCCCN=C(N)N (stereo in doubt) [E64, 1-[N-[(3-trans-carboxyoxirane-2-carbonyl)-L-leucyl]amino]-4-guanidinobutane] | not inhibited | – | – | – | –
CC(C)C[C@H](N)C(=O)NCC(=O)N1CCC[C@@H](N2CCC[C@H]2C(N)=O)C1 [(R)-LGpipP] | – | most active analogue | inhibited SpeB activity | – | –
CC(C)C[C@H](N)C(=O)N1CCC[C@@H](NCC(N)=O)C1 [(R)-LpipG, (−)-2-[(1-L-Leucinyl-(R)-piperidin-3-yl)amino]acetamide] | – | hardly affecting papain | do not inhibit SpeB | most potent inhibitors; also recorded: potent inhibitors of IdeS | effect on initial velocities of papain activity (papain [4]): remained unchanged
NC(=O)[C@@H]1CCCN1C(=O)CN[C@@H]1CCCNC1 [(R)-pipGP] | – | even more active toward papain | no inhibitory activity | most potent inhibitors; also recorded: most active inhibitors of IdeS | –
CC(C)C[C@H](N)C(=O)NCC(=O)N1CCC[C@H](N2CCC[C@H]2C(N)=O)C1 [(S)-LGpipP] | – | – | inhibited SpeB activity | – | –
CCN(CC(N)=O)[C@H]1CCCN(C(=O)[C@H](CC(C)C)NC(=O)[C@@H](N)CC(C)C)C1 [(S)-LLpipEtG] | – | – | clearly improved degree of inhibition | – | –
CC(C)C[C@H](N)C(=O)N1CCC[C@H](NCC(=O)N2CCC[C@H]2C(N)=O)C1 [(S)-LpipGP] | – | even more active toward papain | no inhibitory activity | most potent inhibitors; also recorded: most active inhibitors of IdeS | –
NC(=O)CN[C@H]1CCCNC1 [(S)-pipG, (+)-2-((S)-Piperidin-3-ylamino)acetamide] | – | hardly affecting papain | do not inhibit SpeB | most potent inhibitors; also recorded: potent inhibitors of IdeS | effect on initial velocities of papain activity (papain [4]): remained unchanged; ligand efficiency (LE) for IdeS inhibition (IdeS [5]; binding energy per atom considered): most favorable peptide analogue in the series
NC(=O)[C@@H]1CCCN1C(=O)CN[C@H]1CCCNC1 [(S)-pipGP] | – | – | – | most potent inhibitors | –
Cc1ccc(S(=O)(=O)N[C@@H](CCCCN)C(=O)CCl)cc1 [TLCK, tosyl lysyl chloromethyl ketone] | reported to inhibit IdeS | – | – | – | –
Cc1ccc(S(=O)(=O)N[C@@H](Cc2ccccc2)C(=O)CCl)cc1 [TPCK, tosyl phenylalanyl chloromethyl ketone] | reported to inhibit IdeS | – | – | – | –
CC(C)CC(NC(=O)OCc1ccccc1)C(=O)NC(C(=O)NCC(=O)C=[N+]=[N-])C(C)C (stereo not drawn) [Z-LVG CHN2, N-benzyloxycarbonyl-leucyl-valyl-glycine diazomethylketone] (Cbz-Leu-Val-Gly-CHN2; configuration not given here) | reported to inhibit IdeS | – | – | – | –
